Source: ChEMBL document CHEMBL3351584, “Binding mode and potency of N-indolyloxopyridinyl-4-aminopropanyl-based inhibitors targeting Trypanosoma cruzi CYP51” (J Med Chem, 2014)

Assays:
Assay type in all cases: ADME, organism-based
Homo sapiens = species on record: Homo sapiens; assay: Volume of distribution in human; details: in vivo
[1] = Cmax in Swiss Webster mouse at 25 mg/kg, po administered as single dose by LC-MS/MS method; parameters: dose 25 mg/kg, route oral; details: in vivo
Outline: (§1)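 Eight-week-old female Swiss Webster mice (n = 3 per compound) given one oral gavage dose of 25 mg/kg, formulated at 5 mg/mL in 20% Kolliphor/80% water. Plasma sampled at about 0.25, 0.5, 1, 2, 4, 6, 8, 12 and 24 h, precipitated with 5× v/v acetonitrile, filtered 0.2 μm and quantified by LC–MS/MS. Parameters calculated from plasma concentration–time curves, averaged over three mice.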

[2] = AUClast in Swiss Webster mouse at 25 mg/kg, po administered as single dose by LC-MS/MS method; parameters: dose 25 mg/kg, route oral, time 0 - last; details: plasma; outline: as §1
[3] = Tmax in Swiss Webster mouse at 25 mg/kg, po administered as single dose by LC-MS/MS method; parameters: dose 25 mg/kg, route oral; details: in vivo; outline: as §1
Mus musculus = assay: Volume of distribution in Swiss Webster mouse at 25 mg/kg, po administered as single dose by LC-MS/MS method; parameters: dose 25 mg/kg, route oral; details: in vivo; outline: as §1

Structure (SMILES)	Vd (Homo sapiens) [L/kg]	Cmax [1] [nM]	AUC(0-t) [2] [µM·h]	Tmax [3] [h]	Vd (Mus musculus) [L/kg]
CC[C@@H]([C@H](C)O)n1ncn(-c2ccc(N3CCN(c4ccc(OC[C@@H]5CO[C@@](Cn6cncn6)(c6ccc(F)cc6F)C5)cc4)CC3)cc2)c1=O [POSACONAZOLE]	5	–	–	–	–
O=C(N[C@H](Cc1c[nH]c2ccccc12)C(=O)Nc1ccncc1)c1ccc(N2CCN(c3cc(Cl)cc(Cl)c3)CC2)cc1F	–	1850	22.5	4.67	3.97
Cc1ccc(Cl)cc1N1CCN(c2ccc(C(=O)N[C@H](Cc3c[nH]c4ccccc34)C(=O)Nc3ccncc3)c(F)c2)CC1	–	1800	19	3.33	3.44
